Values after ≈ are worked out from the molar mass of the structure shown.
Legend:
[1] = test system: Mycobacterium tuberculosis; experiment: Antitubercular activity against Mycobacterium tuberculosis H37Rv assessed as bacterial growth inhibition by MABA; format: functional
HEK293 = experiment: Cytotoxicity against human HEK293 cells assessed as reduction in cell viability incubated for 48 hrs by CCK8 assay; format: cell-based; conditions: HEK293, 48 h
[2] = Tmax in Sprague-Dawley rat at 40 mg/kg, po measured upto 8 hrs by LC-MS/MS analysis; format: ADME, organism-based; conditions: in vivo
How it was run: (§1)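 Male SPF SD rats (180–220 g), fasted overnight, fed 4 h post-dose; single 40 mg/kg oral dose suspended in 5% DMSO/10% Solutol/85% water; n=3. Jugular blood at 0.25–8 h, plasma protein precipitated with MeOH containing internal standard, analysed by LC-MS/MS; AUC, Cmax, Tmax, MRT from plasma concentration data; mean ± SD.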

[3] = Cmax in Sprague-Dawley rat at 40 mg/kg, po measured upto 8 hrs by LC-MS/MS analysis; format: ADME, organism-based; set-up: route oral, dose 40 mg/kg, time <=8; conditions: in vivo; how it was run: as §1
[4] = AUC (0 to t) in Sprague-Dawley rat at 40 mg/kg, po measured upto 8 hrs by LC-MS/MS analysis; format: ADME, organism-based; set-up: route oral, dose 40 mg/kg, time <=8; conditions: in vivo; how it was run: as §1
[5] = Selectivity index, ratio of IC50 for human HEK293 cells to MIC for Mycobacterium tuberculosis; format: toxicity; conditions: read-out: Selectivity Index
How it was run: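 Ratio of HEK-293 IC50 (µM) to anti-Mtb MIC (µM).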

[6] = Mean residence time in Sprague-Dawley rat at 40 mg/kg, po measured upto 8 hrs by LC-MS/MS analysis; format: ADME, organism-based; conditions: in vivo; how it was run: as §1
Klebsiella pneumoniae [7] = experiment: Antibacterial activity against ESBLs negative Klebsiella pneumoniae 7 assessed as bacterial growth inhibition incubated for 18 hrs by agar dilution method; format: functional
Staphylococcus aureus [8] = experiment: Antibacterial activity against methicillin-resistant Staphylococcus aureus ATCC 33591 assessed as bacterial growth inhibition incubated for 18 hrs by agar dilution method; format: functional
[9] = test system: Staphylococcus epidermidis; experiment: Antibacterial activity against methicillin-sensitive Staphylococcus epidermidis ATCC 12228 assessed as bacterial growth inhibition incubated for 18 hrs by agar dilution method; format: functional
[10] = test system: Acinetobacter calcoaceticus; experiment: Antibacterial activity against Acinetobacter calcoaceticus ATCC 19606 assessed as bacterial growth inhibition incubated for 18 hrs by agar dilution method; format: functional
Enterococcus faecalis = experiment: Antibacterial activity against Vancomycin-susceptible Enterococcus faecalis ATCC 29212 assessed as bacterial growth inhibition incubated for 18 hrs by agar dilution method; format: functional
Escherichia coli = experiment: Antibacterial activity against ESBLs negative Escherichia coli ATCC 25922 assessed as bacterial growth inhibition incubated for 18 hrs by agar dilution method; format: functional
Klebsiella pneumoniae [11] = experiment: Antibacterial activity against ESBLs positive Klebsiella pneumoniae ATCC 700603 assessed as bacterial growth inhibition incubated for 18 hrs by agar dilution method; format: functional
Enterococcus faecium = experiment: Antibacterial activity against vancomycin-resistant Enterococcus faecium ATCC 700221 assessed as bacterial growth inhibition incubated for 18 hrs by agar dilution method; format: functional
Pseudomonas aeruginosa = experiment: Antibacterial activity against Pseudomonas aeruginosa ATCC 27853 assessed as bacterial growth inhibition incubated for 18 hrs by agar dilution method; format: functional
[12] = Acute toxicity in BALB/c mouse at 1000 mg/kg, po measured after 7 days; format: organism-based; conditions: in vivo, 168 h, time 7 day
How it was run: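 SPF female BALB/c mice, 18–22 g, groups of six; single 1000 mg/kg oral gavage in 0.5% CMC-Na; housed at 20–24°C; surviving mice counted over the observation period (14 days per methods, 7 days per results text).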

Staphylococcus aureus [13] = experiment: Antibacterial activity against methicillin-sensitive Staphylococcus aureus ATCC 29213 assessed as bacterial growth inhibition incubated for 18 hrs by agar dilution method; format: functional

Compound | MIC [1] [µM] | IC50 (HEK293) [µM] | also measured
O=C(Nc1nc2ccccc2o1)c1ccc(Cl)s1 | 14.3 (≈ 4 µg/mL) | – | –
Cc1nnsc1C(=O)Nc1nc2cc(-c3cccnc3)ccc2o1 | 2.96 (≈ 0.999 µg/mL) | 54.9 | –
Cc1nnsc1C(=O)Nc1nc2c(-c3ccccn3)cccc2o1 | 23.7 (≈ 8 µg/mL) | – | –
Cc1nnsc1C(=O)Nc1nc2c(ccc3cccnc32)o1 | 103 (≈ 32 µg/mL) | – | –
Cc1nnsc1C(=O)Nc1nc2ccc(Cl)cc2o1 | 0.42 (≈ 0.124 µg/mL) | 7.14 | –
Cc1nnsc1C(=O)Nc1nc2cc(F)ccc2o1 | 0.45 (≈ 0.125 µg/mL) | 42 | –
Cc1nnsc1C(=O)Nc1nc2c(Oc3ncccn3)cccc2o1 | 2.82 (≈ 0.999 µg/mL) | > 100 | Tmax [2]: 2.83 h; Cmax [3]: 6.93 ng/mL; AUC(0-t) at 8 h [4]: 38 ng·h/mL; selectivity ratio [5]: > 18; MRT [6]: 4.12 h
Cc1nnsc1C(=O)Nc1nc2c(OCc3ccccn3)cccc2o1 | 5.44 (≈ 2 µg/mL) | 61.8 | –
Cc1nnsc1C(=O)Nc1nc2cc(Br)ccc2o1 | 2.95 (≈ 1 µg/mL) | 45 | –
COC(=O)c1ccc(-c2ccc3oc(NC(=O)c4snnc4C)nc3c2)cc1 | 1.27 (≈ 0.501 µg/mL) | – | –
O=C(Nc1nc2ccccc2o1)c1ccco1 | 17.5 (≈ 4 µg/mL) | > 100 | –
Cc1nnsc1C(=O)Nc1nc2cc(C(C)(C)C)ccc2o1 | 0.4 (≈ 0.127 µg/mL) | 6.73 | Tmax [2]: ≥ 8 h; Cmax [3]: 6840 ng/mL; MIC (Klebsiella pneumoniae [7]): > 405 µM; AUC(0-t) at 8 h [4]: 24800 ng·h/mL; selectivity ratio [5]: 17; MRT [6]: 5.26 h; MIC (Staphylococcus aureus [8]): 6.32 µM (≈ 2 µg/mL); MIC [9]: 6.32 µM (≈ 2 µg/mL); MIC [10]: > 405 µM; MIC (Enterococcus faecalis): 12.6 µM (≈ 4 µg/mL); MIC (Escherichia coli): > 405 µM; MIC (Klebsiella pneumoniae [11]): > 405 µM; MIC (Enterococcus faecium): 12.6 µM (≈ 4 µg/mL); MIC (Pseudomonas aeruginosa): > 405 µM; Activity [12]: Non-Toxic; MIC (Staphylococcus aureus [13]): 6.32 µM (≈ 2 µg/mL)
Cc1nnsc1C(=O)Nc1nc2cc(-c3ccccn3)ccc2o1 | 0.74 (≈ 0.25 µg/mL) | > 100 | Tmax [2]: ≥ 8 h; Cmax [3]: 9050 ng/mL; MIC (Klebsiella pneumoniae [7]): > 379 µM; AUC(0-t) at 8 h [4]: 27800 ng·h/mL; selectivity ratio [5]: > 270; MRT [6]: 5.59 h; MIC (Staphylococcus aureus [8]): 1.48 µM (≈ 0.499 µg/mL); MIC [9]: 2.96 µM (≈ 0.999 µg/mL); MIC [10]: > 379 µM; MIC (Enterococcus faecalis): 11.9 µM (≈ 4 µg/mL); MIC (Escherichia coli): > 379 µM; MIC (Klebsiella pneumoniae [11]): > 379 µM; MIC (Enterococcus faecium): 5.93 µM (≈ 2 µg/mL); MIC (Pseudomonas aeruginosa): > 379 µM; Activity [12]: Non-Toxic; MIC (Staphylococcus aureus [13]): 5.93 µM (≈ 2 µg/mL)
Cc1nnsc1C(=O)Nc1nc2cc(-c3cnn(C)c3)ccc2o1 | 1.47 (≈ 0.5 µg/mL) | – | –
Cc1ccc2oc(NC(=O)c3snnc3C)nc2c1 | 1.82 (≈ 0.499 µg/mL) | 21.9 | –
COC(=O)c1ccc2oc(NC(=O)c3snnc3C)nc2c1 | 3.14 (≈ 1 µg/mL) | – | –
Cc1nnsc1C(=O)Nc1nc2cc(N3CCOCC3)ccc2o1 | 11.6 (≈ 4 µg/mL) | 18.3 | –

Compound | MIC [1] [µM] | IC50 (HEK293) [µM] | also measured
Cc1nnsc1C(=O)Nc1nc2ccccc2[nH]1 | 30.9 (≈ 8 µg/mL) | > 100 | –
Cc1nnsc1C(=O)Nc1nc2c(ccc3ccccc32)o1 | 103 (≈ 32 µg/mL) | 80.9 | –
Cc1nnsc1C(=O)Nc1nc2cc(Cl)ccc2o1 | 0.42 (≈ 0.124 µg/mL) | 6.65 | selectivity ratio [5]: 4; Activity [12]: Non-Toxic
Cc1nnsc1C(=O)Nc1nc2c(Br)cccc2o1 | 1.47 (≈ 0.499 µg/mL) | 10.6 | –
O=C(Nc1nc2ccccc2o1)c1cccs1 | 16.4 (≈ 4 µg/mL) | 81.9 | –
Cc1nnsc1C(=O)Nc1nc2ccccc2s1 | 28.9 (≈ 8 µg/mL) | > 100 | –
Cc1nnsc1C(=O)Nc1nc2ccccc2o1 | 0.48 (≈ 0.125 µg/mL) | 19.6 | –
Cc1nnsc1C(=O)Nc1nc2cc(-c3ccncc3)ccc2o1 | 1.48 (≈ 0.499 µg/mL) | – | –
Cc1nnsc1C(=O)Nc1nc2ncccc2o1 | 7.66 (≈ 2 µg/mL) | 15.2 | –
Cc1nnsc1C(=O)Nc1nc2c(ccc3ncccc32)o1 | 103 (≈ 32 µg/mL) | 59 | –
Cc1nnsc1C(=O)Nc1nc2ccc(C(C)(C)C)cc2o1 | 3.16 (≈ 1 µg/mL) | 2.42 | –
O=C(Nc1nc2ccccc2o1)c1ccccc1 | 269 (≈ 64 µg/mL) | > 100 | –
CC[C@@H](CO)NCCN[C@@H](CC)CO [ETHAMBUTOL] | < 2.45 | – | –
NNC(=O)c1ccncc1 [ISONIAZID] | < 3.65 | – | –
CO[C@H]1/C=C/O[C@@]2(C)Oc3c(C)c(O)c4c(O)c(c(/C=N/N5CCN(C)CC5)c(O)c4c3C2=O)NC(=O)/C(C)=C\C=C\[C@H](C)[C@H](O)[C@@H](C)[C@@H](O)[C@@H](C)[C@H](OC(C)=O)[C@@H]1C [RIFAMPIN] | < 0.61 | – | –
CN[C@@H]1[C@H](O[C@H]2[C@H](O[C@H]3[C@H](O)[C@@H](O)[C@H](N=C(N)N)[C@@H](O)[C@@H]3N=C(N)N)O[C@@H](C)[C@]2(O)C=O)O[C@@H](CO)[C@H](O)[C@H]1O [STREPTOMYCIN] | < 0.69 | – | –
